In ChEMBL document CHEMBL4393654, “Discovery and Early Clinical Development of an Inhibitor of 5-Lipoxygenase Activating Protein (AZD5718) for Treatment of Coronary Artery Disease” (J Med Chem, 2019):

Assays:
Cytochrome P450 2C8 = molecular target: T1, Cytochrome P450 2C8 (Homo sapiens, UniProt P10632); experiment: Inhibition of recombinant human CYP2C8 expressed in Escherichia coli using luciferin-ME as substrate by fluorescence assay; assay type: ADME
T1 sequence (P10632 whole entry): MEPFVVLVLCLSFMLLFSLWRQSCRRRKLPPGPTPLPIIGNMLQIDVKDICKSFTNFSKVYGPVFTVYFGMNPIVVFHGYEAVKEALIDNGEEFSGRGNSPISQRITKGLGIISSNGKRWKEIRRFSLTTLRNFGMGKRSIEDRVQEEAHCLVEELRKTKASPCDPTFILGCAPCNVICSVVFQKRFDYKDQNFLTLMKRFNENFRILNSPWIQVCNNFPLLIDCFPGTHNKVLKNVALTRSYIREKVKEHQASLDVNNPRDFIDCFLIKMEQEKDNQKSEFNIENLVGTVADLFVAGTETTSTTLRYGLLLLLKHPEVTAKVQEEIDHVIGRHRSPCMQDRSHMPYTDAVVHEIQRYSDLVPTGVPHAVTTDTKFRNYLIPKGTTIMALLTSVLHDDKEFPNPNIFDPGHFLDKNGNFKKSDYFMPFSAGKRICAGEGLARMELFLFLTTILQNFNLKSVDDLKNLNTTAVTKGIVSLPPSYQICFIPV

Cytochrome P450 1A2 = molecular target: T2, Cytochrome P450 1A2 (Homo sapiens, UniProt P05177); experiment: Inhibition of recombinant human CYP1A2 expressed in Escherichia coli using CEC as substrate by fluorescence assay; assay type: ADME
T2 sequence (P05177 whole entry): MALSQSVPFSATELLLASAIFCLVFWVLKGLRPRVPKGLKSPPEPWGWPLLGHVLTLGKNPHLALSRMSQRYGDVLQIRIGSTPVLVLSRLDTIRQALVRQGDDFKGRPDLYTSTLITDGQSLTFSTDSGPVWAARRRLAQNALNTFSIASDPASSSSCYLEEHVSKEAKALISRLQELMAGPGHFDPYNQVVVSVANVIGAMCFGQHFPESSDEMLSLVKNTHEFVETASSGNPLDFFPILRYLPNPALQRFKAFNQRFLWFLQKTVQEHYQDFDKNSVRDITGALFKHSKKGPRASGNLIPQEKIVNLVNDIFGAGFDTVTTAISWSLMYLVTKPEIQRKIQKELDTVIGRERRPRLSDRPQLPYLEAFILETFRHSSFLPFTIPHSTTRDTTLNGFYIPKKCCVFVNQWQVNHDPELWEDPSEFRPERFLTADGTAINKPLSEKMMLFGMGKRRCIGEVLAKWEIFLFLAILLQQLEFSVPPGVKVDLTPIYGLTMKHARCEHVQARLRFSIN

[1] = molecular target: Sodium channel protein type 5 subunit alpha (Homo sapiens, UniProt Q14524); experiment: Inhibition of human NaV1.5 by Ion-work electrophysiology assay
Sequence of Sodium channel protein type 5 subunit alpha (Q14524 whole entry): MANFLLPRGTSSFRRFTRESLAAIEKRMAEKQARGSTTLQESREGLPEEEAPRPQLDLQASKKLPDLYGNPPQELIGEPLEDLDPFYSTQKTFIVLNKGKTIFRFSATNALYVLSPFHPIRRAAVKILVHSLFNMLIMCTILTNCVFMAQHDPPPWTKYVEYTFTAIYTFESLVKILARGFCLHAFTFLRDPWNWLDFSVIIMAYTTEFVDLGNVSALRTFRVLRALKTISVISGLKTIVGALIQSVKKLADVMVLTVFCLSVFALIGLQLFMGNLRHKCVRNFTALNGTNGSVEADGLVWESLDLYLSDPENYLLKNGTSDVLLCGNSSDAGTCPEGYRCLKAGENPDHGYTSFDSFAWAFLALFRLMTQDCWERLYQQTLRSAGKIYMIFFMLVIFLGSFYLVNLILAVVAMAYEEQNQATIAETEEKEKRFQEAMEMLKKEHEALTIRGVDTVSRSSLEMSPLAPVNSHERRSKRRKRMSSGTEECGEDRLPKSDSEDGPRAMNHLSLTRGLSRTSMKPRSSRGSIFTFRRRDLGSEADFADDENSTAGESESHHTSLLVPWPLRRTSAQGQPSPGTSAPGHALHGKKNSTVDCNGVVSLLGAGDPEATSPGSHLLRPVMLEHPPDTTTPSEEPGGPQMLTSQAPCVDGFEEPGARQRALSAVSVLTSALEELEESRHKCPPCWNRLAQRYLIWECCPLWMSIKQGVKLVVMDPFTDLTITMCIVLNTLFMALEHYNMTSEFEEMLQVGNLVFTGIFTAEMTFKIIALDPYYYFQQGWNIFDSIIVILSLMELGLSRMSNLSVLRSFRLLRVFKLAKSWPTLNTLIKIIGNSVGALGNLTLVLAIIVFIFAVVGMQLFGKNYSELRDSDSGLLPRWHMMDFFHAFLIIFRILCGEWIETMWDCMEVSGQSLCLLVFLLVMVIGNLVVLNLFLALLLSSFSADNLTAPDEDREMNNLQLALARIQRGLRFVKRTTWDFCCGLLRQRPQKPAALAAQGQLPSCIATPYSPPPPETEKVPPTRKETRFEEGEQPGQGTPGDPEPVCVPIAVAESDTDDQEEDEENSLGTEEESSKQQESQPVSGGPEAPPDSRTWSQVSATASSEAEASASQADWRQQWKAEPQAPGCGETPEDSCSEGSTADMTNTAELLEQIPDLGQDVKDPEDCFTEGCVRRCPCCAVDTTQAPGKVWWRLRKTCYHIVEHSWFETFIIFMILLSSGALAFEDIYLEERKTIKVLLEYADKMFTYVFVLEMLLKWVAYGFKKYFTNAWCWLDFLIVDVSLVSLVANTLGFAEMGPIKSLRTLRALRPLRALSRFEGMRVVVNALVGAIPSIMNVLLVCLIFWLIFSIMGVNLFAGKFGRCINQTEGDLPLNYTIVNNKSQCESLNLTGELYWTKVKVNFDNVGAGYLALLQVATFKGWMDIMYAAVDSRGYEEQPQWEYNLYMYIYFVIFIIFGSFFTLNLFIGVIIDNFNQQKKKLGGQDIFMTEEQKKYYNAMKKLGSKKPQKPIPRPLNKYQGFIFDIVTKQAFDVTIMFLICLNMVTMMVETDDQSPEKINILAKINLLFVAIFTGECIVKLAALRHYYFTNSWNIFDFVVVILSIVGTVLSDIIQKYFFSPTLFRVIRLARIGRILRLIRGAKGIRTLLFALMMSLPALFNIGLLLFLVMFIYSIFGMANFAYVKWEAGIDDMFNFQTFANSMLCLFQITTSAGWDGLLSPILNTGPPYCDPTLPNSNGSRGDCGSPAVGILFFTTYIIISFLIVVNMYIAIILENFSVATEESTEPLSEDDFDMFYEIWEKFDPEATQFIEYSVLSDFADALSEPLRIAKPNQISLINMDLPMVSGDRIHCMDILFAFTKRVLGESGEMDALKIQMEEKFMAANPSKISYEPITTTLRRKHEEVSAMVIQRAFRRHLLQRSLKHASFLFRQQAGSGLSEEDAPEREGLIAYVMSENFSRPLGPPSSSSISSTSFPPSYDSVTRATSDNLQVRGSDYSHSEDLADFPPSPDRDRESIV

[2] = molecular target: T3, Potassium voltage-gated channel subfamily KQT member 1 (Homo sapiens, UniProt P51787); experiment: Inhibition of human Kv7.1 by Ion-work electrophysiology assay
T3 sequence (P51787 whole entry): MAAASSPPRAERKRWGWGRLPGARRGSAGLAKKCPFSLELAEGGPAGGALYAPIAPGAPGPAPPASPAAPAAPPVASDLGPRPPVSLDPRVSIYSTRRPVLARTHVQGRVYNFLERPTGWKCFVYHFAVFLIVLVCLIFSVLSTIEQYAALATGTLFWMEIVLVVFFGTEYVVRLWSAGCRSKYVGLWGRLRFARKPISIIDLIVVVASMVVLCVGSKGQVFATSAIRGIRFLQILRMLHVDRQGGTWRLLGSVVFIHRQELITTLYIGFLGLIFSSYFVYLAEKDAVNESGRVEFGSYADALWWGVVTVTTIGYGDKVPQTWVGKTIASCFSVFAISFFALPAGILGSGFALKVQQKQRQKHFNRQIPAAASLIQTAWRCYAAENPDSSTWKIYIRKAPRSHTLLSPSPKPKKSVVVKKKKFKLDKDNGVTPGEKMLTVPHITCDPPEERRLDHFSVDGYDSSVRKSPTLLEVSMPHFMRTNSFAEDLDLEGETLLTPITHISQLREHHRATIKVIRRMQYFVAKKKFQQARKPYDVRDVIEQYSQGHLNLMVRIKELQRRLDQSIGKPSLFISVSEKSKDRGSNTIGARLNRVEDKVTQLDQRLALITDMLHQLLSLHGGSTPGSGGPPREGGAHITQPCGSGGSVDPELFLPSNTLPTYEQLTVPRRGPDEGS

Cytochrome P450 3A4 = Cytochrome P450 3A4 (Homo sapiens, UniProt P08684); experiment: Inhibition of recombinant human CYP3A4 expressed in Escherichia coli using BFC as substrate by fluorescence assay; assay type: ADME
Sequence of Cytochrome P450 3A4 (P08684 whole entry): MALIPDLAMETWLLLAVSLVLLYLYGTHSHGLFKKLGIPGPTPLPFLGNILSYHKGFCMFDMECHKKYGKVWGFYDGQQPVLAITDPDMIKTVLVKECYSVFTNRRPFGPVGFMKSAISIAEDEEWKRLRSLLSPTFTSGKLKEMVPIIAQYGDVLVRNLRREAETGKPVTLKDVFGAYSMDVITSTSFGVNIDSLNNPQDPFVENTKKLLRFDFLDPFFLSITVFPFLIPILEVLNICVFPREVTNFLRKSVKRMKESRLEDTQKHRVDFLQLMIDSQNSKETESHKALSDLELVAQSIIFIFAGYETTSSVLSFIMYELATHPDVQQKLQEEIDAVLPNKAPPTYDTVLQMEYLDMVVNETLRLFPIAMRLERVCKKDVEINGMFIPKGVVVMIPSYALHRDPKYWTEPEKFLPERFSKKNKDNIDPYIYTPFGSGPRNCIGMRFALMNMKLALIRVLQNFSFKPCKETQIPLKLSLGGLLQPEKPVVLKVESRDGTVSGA

[3] = Toxicity in conscious telemetered Beagle dog assessed as vomiting; parameters: species or system Canis lupus familiaris; conditions: in vivo
[4] = molecular target: Potassium voltage-gated channel subfamily A member 5 (Homo sapiens, UniProt P22460); experiment: Inhibition of human Kv1.5 by Ion-work electrophysiology assay
Sequence of Potassium voltage-gated channel subfamily A member 5 (P22460 whole entry): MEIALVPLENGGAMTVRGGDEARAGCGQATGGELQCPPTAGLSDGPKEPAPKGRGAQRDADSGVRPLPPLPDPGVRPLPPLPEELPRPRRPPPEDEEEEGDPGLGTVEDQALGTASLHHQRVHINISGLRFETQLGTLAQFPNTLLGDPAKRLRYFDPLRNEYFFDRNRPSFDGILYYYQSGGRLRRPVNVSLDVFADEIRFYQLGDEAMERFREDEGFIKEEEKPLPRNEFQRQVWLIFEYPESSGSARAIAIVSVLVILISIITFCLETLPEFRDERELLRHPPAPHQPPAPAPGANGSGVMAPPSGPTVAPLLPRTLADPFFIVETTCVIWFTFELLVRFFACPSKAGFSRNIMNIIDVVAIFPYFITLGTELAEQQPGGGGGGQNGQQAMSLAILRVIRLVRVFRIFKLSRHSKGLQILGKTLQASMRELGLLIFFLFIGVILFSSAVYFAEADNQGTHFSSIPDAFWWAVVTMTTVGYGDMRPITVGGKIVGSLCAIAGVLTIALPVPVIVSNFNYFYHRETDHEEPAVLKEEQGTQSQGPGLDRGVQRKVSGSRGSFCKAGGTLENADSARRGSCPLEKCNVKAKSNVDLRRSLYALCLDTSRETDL

[5] = Clearance in rat at 2 umol/kg, iv; assay type: ADME; conditions: in vivo
[6] = molecular target: Solute carrier organic anion transporter family member 1B1 (Homo sapiens, UniProt Q9Y6L6); experiment: […] at recombinant human OATP1B1 expressed in HEK293 cells assessed as reduction in pivastatin uptake; assay type: ADME, cell-based
[7] = Protein binding in Sprague-Dawley rat plasma assessed as unbound fraction by equilibrium dialysis method; assay type: ADME, cell-free
[8] = molecular target: Voltage-dependent T-type calcium channel subunit alpha-1H (Homo sapiens, UniProt O95180); experiment: Inhibition of human Cav3.2 by Ion-work electrophysiology assay
[9] = Mutagenicity in Salmonella typhimurium TA98 in absence of rat S9 fraction by Ames test; assay type: toxicity; conditions: salmonella enterica subsp. enterica serovar typhimurium
Method in brief: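 Ames bacterial mutagenicity test in S. typhimurium TA98 and TA100. Run with and without metabolic activation by rat S9 fraction.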

[10] = Clearance in Beagle dog at 2 umol/kg, iv; assay type: ADME, Canis lupus familiaris; conditions: in vivo
[11] = Half life in Beagle dog at 2 umol/kg, iv; assay type: ADME, Canis lupus familiaris; conditions: in vivo
[12] = Intrinsic clearance in human hepatocytes assessed per million cells at 1 uM measured after 2 to 60 mins by LC-MS/MS analysis; assay type: ADME, cell-based, Hepatocyte; conditions: read-out: CLH
[13] = Volume of distribution at steady state in Beagle dog at 2 umol/kg, iv; assay type: ADME, Canis lupus familiaris; conditions: in vivo, read-out: Vdss
[14] = molecular target: Potassium/sodium hyperpolarization-activated cyclic nucleotide-gated channel 4 (Homo sapiens, UniProt Q9Y3Q4); experiment: Inhibition of human HCN4 by Ion-work electrophysiology assay
Sequence of Potassium/sodium hyperpolarization-activated cyclic nucleotide-gated channel 4 (Q9Y3Q4 whole entry): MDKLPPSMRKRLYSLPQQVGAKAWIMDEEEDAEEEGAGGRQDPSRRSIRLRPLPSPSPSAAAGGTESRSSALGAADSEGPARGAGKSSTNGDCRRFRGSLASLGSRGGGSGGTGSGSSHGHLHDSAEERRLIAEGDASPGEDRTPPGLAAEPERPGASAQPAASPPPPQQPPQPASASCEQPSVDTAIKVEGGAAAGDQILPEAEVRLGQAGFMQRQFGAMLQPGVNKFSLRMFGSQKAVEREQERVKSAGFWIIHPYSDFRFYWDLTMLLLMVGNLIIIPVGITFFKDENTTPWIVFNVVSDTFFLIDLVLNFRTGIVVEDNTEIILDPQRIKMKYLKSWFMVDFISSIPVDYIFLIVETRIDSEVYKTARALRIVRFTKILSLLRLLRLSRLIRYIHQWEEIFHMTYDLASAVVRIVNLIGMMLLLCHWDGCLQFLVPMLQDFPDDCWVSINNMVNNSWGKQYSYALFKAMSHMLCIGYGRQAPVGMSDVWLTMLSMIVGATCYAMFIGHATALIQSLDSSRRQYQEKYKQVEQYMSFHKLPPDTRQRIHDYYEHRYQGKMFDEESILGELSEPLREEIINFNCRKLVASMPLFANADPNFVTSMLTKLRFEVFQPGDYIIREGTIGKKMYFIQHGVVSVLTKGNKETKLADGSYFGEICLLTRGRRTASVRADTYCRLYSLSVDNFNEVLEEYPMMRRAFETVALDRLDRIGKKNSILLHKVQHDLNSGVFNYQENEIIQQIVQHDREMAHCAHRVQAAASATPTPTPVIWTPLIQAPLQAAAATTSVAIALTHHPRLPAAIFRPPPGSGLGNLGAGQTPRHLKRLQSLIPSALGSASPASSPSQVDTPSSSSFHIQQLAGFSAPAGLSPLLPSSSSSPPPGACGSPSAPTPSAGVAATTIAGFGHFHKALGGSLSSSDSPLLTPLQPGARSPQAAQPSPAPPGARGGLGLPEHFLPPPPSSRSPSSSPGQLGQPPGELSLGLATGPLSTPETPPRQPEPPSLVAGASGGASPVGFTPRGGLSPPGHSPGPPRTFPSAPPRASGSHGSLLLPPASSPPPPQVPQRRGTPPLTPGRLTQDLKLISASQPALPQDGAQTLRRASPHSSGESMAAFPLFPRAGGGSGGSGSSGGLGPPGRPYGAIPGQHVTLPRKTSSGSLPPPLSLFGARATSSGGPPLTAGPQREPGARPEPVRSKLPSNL

Cytochrome P450 2C9 = Cytochrome P450 2C9 (Homo sapiens, UniProt P11712); experiment: Inhibition of recombinant human CYP2C9 expressed in Escherichia coli using 7MFC as substrate by fluorescence assay; assay type: ADME
Sequence of Cytochrome P450 2C9 (P11712 whole entry): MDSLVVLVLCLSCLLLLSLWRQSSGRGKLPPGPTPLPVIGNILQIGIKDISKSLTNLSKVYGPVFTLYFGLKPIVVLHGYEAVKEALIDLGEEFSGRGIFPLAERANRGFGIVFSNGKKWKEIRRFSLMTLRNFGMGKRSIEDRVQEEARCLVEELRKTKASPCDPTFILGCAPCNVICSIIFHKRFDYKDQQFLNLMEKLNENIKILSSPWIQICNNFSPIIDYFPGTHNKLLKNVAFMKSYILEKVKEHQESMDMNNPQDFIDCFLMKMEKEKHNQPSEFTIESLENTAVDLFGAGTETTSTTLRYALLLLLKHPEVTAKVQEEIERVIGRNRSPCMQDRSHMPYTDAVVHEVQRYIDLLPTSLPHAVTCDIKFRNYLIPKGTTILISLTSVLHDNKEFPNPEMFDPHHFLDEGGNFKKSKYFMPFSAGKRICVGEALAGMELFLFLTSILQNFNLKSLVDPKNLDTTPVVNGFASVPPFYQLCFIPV

[15] = Half life in rat at 1 umol/kg, iv; assay type: ADME; conditions: in vivo
[16] = Clearance in rat at 1 umol/kg, iv; assay type: ADME; conditions: in vivo
[17] = Oral bioavailability in Beagle dog at 2 umol/kg; assay type: ADME, organism-based, Canis lupus familiaris; conditions: in vivo
[18] = Volume of distribution at steady state in rat at 1 umol/kg, iv; assay type: ADME; conditions: in vivo, read-out: Vdss
Cytochrome P450 = experiment: Drug metabolism in human hepatocytes assessed as CYP450-mediated oxidation at 4 uM measured after 120 mins by LC-MS/MS analysis; assay type: ADME, cell-based, Hepatocyte; conditions: 2 h
HepG2 = experiment: Cytotoxicity against human HepG2 cells assessed as reduction in ATP depletion in presence of glucose/galactose; assay type: cell-based

Row | IC50 (Cytochrome P450 2C8) [µM] | IC50 (Cytochrome P450 1A2) [µM] | IC50 [2] [µM] | IC50 (Cytochrome P450 3A4) [µM] | IC50 [4] [µM] | IC50 [6] [µM] | fraction unbound [7] | IC50 [8] [µM] | clearance [10] [mL/min/kg] | half-life [11] [h] | hepatocyte CLint at 1 µM [12] [µL/min/1e6 cells] | Vd [13] [L/kg] | IC50 [14] [µM] | IC50 (Cytochrome P450 2C9) [µM] | half-life [15] [h] | clearance [16] [mL/min/kg] | bioavailability [17] [%] | Structure (SMILES) | IC50 [1] [µM] | Activity [3] | Activity [9] | also measured
1 | > 20 | > 20 | > 33 | > 20 | > 32 | 2.5 | 0.014 | > 32 | 2.5 | 6.8 | 4.9 | 1.3 | > 32 | > 20 | – | – | – | Cc1cc(-c2ccc(C(=O)[C@@H]3CCCC[C@H]3C(=O)Nc3cnn(C)c3S(N)(=O)=O)cc2)[nH]n1 | > 33 | Toxic | Non-Toxic | clearance [5]: 10 mL/min/kg
2 | > 20 | > 20 | > 33 | > 20 | > 32 | – | 0.024 | > 32 | 7.6 | 2.1 | 4.2 | 1.1 | > 32 | > 20 | 0.45 | 36 | 65 | Cc1cc(-c2ccc(C(=O)[C@@H]3CCCC[C@H]3C(=O)Nc3cnn4c3C(=O)NCC4)cc2)[nH]n1 | > 33 | Non-Toxic | Non-Toxic | Vd [18]: 1.1 L/kg
3 | > 20 | > 20 | > 33 | > 20 | – | 1.4 | < 0.0004 | – | – | – | 6 | – | – | > 20 | 4.7 | 1.2 | 65 | Cc1cc(-c2ccc(C(=O)[C@@H]3CCCC[C@H]3C(=O)Nc3cnn(C)c3C(=O)NOC(C)(C)C)cc2)[nH]n1 | > 33 | – | Non-Toxic | Drug metabolism (Cytochrome P450): Metabolite_Detected; Vd [18]: 0.18 L/kg; IC50 (HepG2): > 250 µM
